ChEMBL document CHEMBL3102789, “Synthesis and biological evaluation of novel oxadiazole derivatives: a new class of thymidine phosphorylase inhibitors as potential anti-tumor agents” (Bioorg Med Chem, 2014)

These compounds were tested against Thymidine phosphorylase (Escherichia coli K-12) (UniProt P07650) (assay: Ratio of 7-deazaxanthine IC50 to compound IC50 for Escherichia coli thymidine phosphorylase using […] as substrate after 10 mins by spectrophotometric analysis).
Sequence of Thymidine phosphorylase (Escherichia coli K-12) (P07650 whole entry, looked up): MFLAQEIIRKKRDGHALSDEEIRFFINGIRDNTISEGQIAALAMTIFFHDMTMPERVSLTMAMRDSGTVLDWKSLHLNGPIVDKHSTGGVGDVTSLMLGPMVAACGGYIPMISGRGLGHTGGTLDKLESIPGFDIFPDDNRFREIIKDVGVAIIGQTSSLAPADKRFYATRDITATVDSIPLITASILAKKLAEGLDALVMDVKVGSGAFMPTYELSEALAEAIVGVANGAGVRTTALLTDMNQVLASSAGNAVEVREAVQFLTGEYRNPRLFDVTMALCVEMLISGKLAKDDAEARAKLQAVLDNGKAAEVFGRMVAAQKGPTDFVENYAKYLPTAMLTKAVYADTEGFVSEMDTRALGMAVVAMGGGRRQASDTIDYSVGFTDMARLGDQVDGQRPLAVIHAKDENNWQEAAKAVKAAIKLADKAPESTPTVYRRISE
Work on COc1ccc([N+](=O)[O-])cc1NCn1nc(-c2ccc(C)cc2)oc1=S yielded a Ratio IC50 of 2.5.

These compounds were tested against Thymidine phosphorylase (Escherichia coli K-12, UniProt P07650) (assay: Inhibition of Escherichia coli thymidine phosphorylase using […] as substrate after 10 mins by spectrophotometric analysis).
Sequence of Thymidine phosphorylase (P07650 whole entry): as the sequence (P07650 whole entry, looked up) above
Outline: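 Commercial E. coli TP in potassium phosphate buffer, pH 7.4, with […] substrate (1.5 mM stock). Test material incubated with the reaction mix for 10 min at 25 °C. Absorbance at 290 nm then read continuously at 10, 20 and 30 min. Substrate-free blanks were subtracted. Run in triplicate; IC50 given as mean ± SEM of three independent experiments.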
With Cc1ccc(-c2nn(CNc3ccccc3)c(=S)o2)cc1 the IC50 was 104 µM. Cc1ccc(-c2nn(CNc3cccc(C)c3C)c(=S)o2)cc1 was tested, and the IC50 was 23.7 µM. Work on Cc1ccc(-c2nn(CNc3ccc(C)c(C)c3)c(=S)o2)cc1 yielded an IC50 of 83.2 µM. COc1ccccc1NCn1nc(-c2ccccc2Br)oc1=S gave an IC50 of 17.6 µM. In the case of Cc1ccccc1NCn1nc(-c2ccc(Cl)cc2)oc1=S, the IC50 is reported as 58.2 µM. For S=c1oc(-c2ccc(Cl)cc2)nn1CNc1ccc(Br)cc1, the IC50 was 173 µM. With COc1ccccc1NCn1nc(-c2ccccc2)oc1=S the IC50 was 87.2 µM. COc1ccc([N+](=O)[O-])cc1NCn1nc(-c2ccc(C)cc2)oc1=S was tested, and the IC50 was 14.4 µM. Cc1ccc(-c2nn(CNc3ccc(Cl)c(Cl)c3)c(=S)o2)cc1 was tested, and the IC50 was 134 µM. In the case of Oc1ccccc1-c1nn(CNc2ccccc2Cl)c(=S)o1, the IC50 is reported as 130 µM. Work on COc1cccc(NCn2nc(-c3ccc(C)cc3)oc2=S)c1 yielded an IC50 of 84.4 µM. S=c1oc(-c2ccccc2Br)nn1CNc1ccccc1Cl gave an IC50 of 21.8 µM. Work on COc1cc(-c2nn(CNCCc3ccccc3)c(=S)o2)cc(OC)c1OC yielded an IC50 of 69.3 µM. Work on S=c1oc(-c2ccccc2)nn1CNc1ccccc1Cl yielded an IC50 of 118 µM. COc1cc(-c2nn(CNc3ccccc3C)c(=S)o2)cc(OC)c1OC was tested, and the IC50 was 117 µM. Cc1ccc(NCn2nc(-c3ccccc3)oc2=S)cc1C showed an IC50 of 40.6 µM. With S=c1oc(-c2ccc(Cl)cc2)nn1CNc1ccccc1Cl the IC50 was 46.4 µM. COc1ccccc1NCn1nc(-c2ccc(Cl)cc2)oc1=S was tested, and the IC50 was 88.7 µM. S=c1oc(-c2ccccc2Br)nn1CNc1ccc(Br)cc1 showed an IC50 of 26.3 µM. With Cc1ccc(NCn2nc(-c3ccc(C)cc3)oc2=S)cc1 the IC50 was 54.7 µM. In the case of COc1cccc(NCn2nc(-c3ccccc3)oc2=S)c1, the IC50 is reported as 40.6 µM.
